From publication PMC8161485 (ACS Central Science, 2021) come the findings set out here.

The structures appear in SMILES notation. Where a chain is given by its changes, count along the chain named.

Assay [1] concerns AML02 primary AML specimen. The assay is described as follows: Cell viability of primary AML specimen AML02. The note with it: Homo sapiens, read-out: AML02 LC50. The format is cell-based. The procedure, abridged: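 Primary AML samples came from consenting donors. Live mononuclear cells were isolated on a Ficoll-Paque density gradient and cryopreserved, with 40–70% viability after thawing. Cells were kept at 37 °C, humidified, 5% CO2.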

For assay [2], the system named is primary AML specimens derived from patients with relapsed AML. The assay is described as follows: Activity against the four primary AML specimens. As to conditions: Homo sapiens, read-out: LC50 across the four primary AML specimens. The format is cell-based.
For a further assay, the system named is heme oxygenase 1 (HO-1). The assay is described as follows: Induction of heme oxygenase 1 in primary AML specimens. The format is cell-based, human. As to conditions: compared to vehicle-only control.
A further assay deals with T1, P450BM3 variant FL#62 (Priestia megaterium, UniProt P14779, A181T/A185V/A198V/A291V/A83V/E253G/F206C/F82S/F88A/H237Q/L354V/P143S/R256S/S227R/T176I/V79A).
T1 sequence (P14779 1-1049 V79A/F82S/A83V/F88A/P143S/T176I/A181T/A185V/A198V/F206C/S227R/H237Q/E253G/R256S/A291V/L354V): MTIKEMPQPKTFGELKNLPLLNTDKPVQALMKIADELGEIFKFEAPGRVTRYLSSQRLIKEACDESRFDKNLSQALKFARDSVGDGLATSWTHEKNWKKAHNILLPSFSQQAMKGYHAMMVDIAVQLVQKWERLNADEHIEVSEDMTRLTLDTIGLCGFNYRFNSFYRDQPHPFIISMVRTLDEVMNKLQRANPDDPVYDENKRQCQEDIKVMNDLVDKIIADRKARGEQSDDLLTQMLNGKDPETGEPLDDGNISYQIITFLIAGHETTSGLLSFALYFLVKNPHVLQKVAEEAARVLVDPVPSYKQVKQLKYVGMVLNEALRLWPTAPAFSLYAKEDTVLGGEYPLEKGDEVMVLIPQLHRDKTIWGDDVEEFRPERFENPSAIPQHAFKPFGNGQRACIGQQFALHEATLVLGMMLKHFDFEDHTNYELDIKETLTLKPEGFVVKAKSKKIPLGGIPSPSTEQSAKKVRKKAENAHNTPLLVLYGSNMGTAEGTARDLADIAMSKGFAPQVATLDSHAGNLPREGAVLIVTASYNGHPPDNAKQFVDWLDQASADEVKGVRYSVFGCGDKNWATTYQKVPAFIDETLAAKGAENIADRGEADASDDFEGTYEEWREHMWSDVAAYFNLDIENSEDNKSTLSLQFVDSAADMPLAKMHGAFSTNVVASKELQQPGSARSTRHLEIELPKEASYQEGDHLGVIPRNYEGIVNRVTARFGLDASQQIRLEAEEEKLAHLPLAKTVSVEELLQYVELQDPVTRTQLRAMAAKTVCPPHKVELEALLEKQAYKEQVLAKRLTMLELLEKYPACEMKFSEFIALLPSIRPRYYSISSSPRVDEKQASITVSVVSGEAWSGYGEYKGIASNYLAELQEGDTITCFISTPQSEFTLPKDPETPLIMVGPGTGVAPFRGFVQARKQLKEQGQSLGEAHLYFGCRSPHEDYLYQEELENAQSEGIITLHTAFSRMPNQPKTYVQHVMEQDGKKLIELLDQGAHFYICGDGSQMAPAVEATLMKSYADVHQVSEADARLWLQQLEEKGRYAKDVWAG
The assay can be described thus: Heme spin shift binding of MCL to P450 variant FL#62. Also on record: species or system Bacillus megaterium. In outline:
(§1)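 Purified P450 (3 μM) in 50 mM potassium phosphate, pH 8.0, titrated with test compound (5–2000 μM) from a 50 mM ethanol stock. A difference spectrum (350–500 nm) was taken at each step. Absorbance change at 390/420 nm (high/low spin) was plotted against concentration, with KD from a nonlinear 1:1 binding fit. At least triplicate, room temperature.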

In a further assay the target is T2, P450BM3 variant V-F10 (Priestia megaterium, UniProt P14779, A181T/A185V/A198V/A291V/E253G/F206C/F82V/F88A/H237Q/L354V/P143S/R256S/S227R/T176I/V79F).
T2 sequence (P14779 1-1049 V79F/F82V/F88A/P143S/T176I/A181T/A185V/A198V/F206C/S227R/H237Q/E253G/R256S/A291V/L354V): T1 sequence (P14779 1-1049 V79A/F82S/A83V/F88A/P143S/T176I/A181T/A185V/A198V/F206C/S227R/H237Q/E253G/R256S/A291V/L354V) with A79F, S82V, V83A
The assay can be described thus: Heme spin shift binding of MCL to P450 variant V-F10. Also on record: species or system Bacillus megaterium. In outline: as §1

With `C=C1C(=O)O[C@H]2[C@H]1CCC(C)=C1CC[C@@](C)(O)[C@@H]12` [MCL, micheliolide], the CC50 is 20.3 µM in assay [1] and 19 to 22 µM in assay [2]. Further, in the assay on heme oxygenase 1 (HO-1), the “induction of heme oxygenase 1 (HO-1)” value is on record as “Dose-dependent induction”. In addition, the Kd at P450BM3 variant FL#62 worked out at 61 ± 3 µM; at P450BM3 variant V-F10 it was 88 ± 18 µM.

For orientation: Kd means a measure of binding affinity in units of concentration.
